The IC50 is the concentration needed to halve the response being measured.

One assay relates to Jurkat. Put plainly: Cytotoxicity against human Jurkat cells assessed as reduction in cell viability by MTT assay. The assay is classed as cell-based. The method, boiled down: (§1)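 Cells cultured in MEM or RPMI1640 with 10% FBS, 37 °C, 5% CO₂. After compound exposure, 5 µg/ml MTT in MEM for 2 h at 37 °C, then solubilized overnight at 37 °C (40% DMF, 20% SDS); absorbance at 570 nm. IC50 taken from linear portion of curve as concentration cutting absorbance 50% versus control.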
In general terms: Tetrazolium assays rely on reduction of a dye to a coloured formazan, in cell work by metabolically active cells.

Assay [1] deals with T1, Nuclear factor erythroid 2-related factor 2 (Homo sapiens) (UniProt Q16236).
T1 sequence (whole entry): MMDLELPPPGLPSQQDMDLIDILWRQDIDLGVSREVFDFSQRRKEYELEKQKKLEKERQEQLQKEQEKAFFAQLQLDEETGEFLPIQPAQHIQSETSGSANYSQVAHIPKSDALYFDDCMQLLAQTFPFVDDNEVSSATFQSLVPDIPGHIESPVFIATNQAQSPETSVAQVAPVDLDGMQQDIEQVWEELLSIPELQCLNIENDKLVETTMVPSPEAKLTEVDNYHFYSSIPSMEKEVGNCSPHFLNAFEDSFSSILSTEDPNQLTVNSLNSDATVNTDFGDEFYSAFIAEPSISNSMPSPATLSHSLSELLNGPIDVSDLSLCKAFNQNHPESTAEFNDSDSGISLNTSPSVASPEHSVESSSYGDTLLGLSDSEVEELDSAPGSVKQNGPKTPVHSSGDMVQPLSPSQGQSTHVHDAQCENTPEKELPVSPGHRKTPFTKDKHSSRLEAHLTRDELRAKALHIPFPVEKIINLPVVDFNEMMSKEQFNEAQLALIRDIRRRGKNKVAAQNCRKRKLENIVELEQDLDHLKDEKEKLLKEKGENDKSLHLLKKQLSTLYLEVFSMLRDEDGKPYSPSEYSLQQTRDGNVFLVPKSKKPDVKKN
Put plainly: Activation of Nrf2 in human NPC-TW01 or HONE1 cells expressing ARE-luciferase at 20 uM incubated for 16 hrs by luciferase reporter gene assay relative to untreated control. The format is cell-based. (In general: A reporter such as luciferase makes a cellular process visible.)

For the next assay, the system named is NCI-H226. As to the kind of experiment: Cytotoxicity against human NCI-H226 cells assessed as reduction in cell viability by MTT assay. The format is cell-based. The method, boiled down: as §1
Assay [2] in a line: Cytotoxicity against human NPC-TW01 cells assessed as reduction in cell viability by MTT assay. The assay is classed as cell-based. The method, boiled down:
as §1

Assay [3] concerns NPC-TW01. As to the kind of experiment: Inhibition of H2O2-induced intracellular oxidative stress in human NPC-TW01 cells expressing pGL4-9ARE at 20 uM pre-treated for 6 hrs before H2O2 challenge for 16 hrs by DCFH-DA dye based flow cytometry. The assay is classed as functional, cell-based. The method, boiled down: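 TW01-pGL4-9ARE cells, 1 × 10⁵ per well, grown overnight, pre-treated 20 µM for 6 h, then 500 µM H2O2 for 16 h. Stained with 20 µM DCFH-DA 30 min at 37 °C, resuspended in PBS, analysed by flow cytometry; geometric mean fluorescence reported, p < 0.05 versus H2O2 alone.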
A general note: In flow cytometry, cells or beads pass a laser one at a time.

The target in assay [4] is T1, Nuclear factor erythroid 2-related factor 2 (Homo sapiens). As to the kind of experiment: Induction of Nrf2 Ser40 phosphorylation in human NPC-TW01 cells expressing pGL4-9ARE incubated for 6 and 12 hrs by Western blot method. The assay is classed as cell-based. The method, boiled down:
(§2)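 TW01-pGL4-9ARE cells treated and harvested at set times; lysed in NP-40 buffer with phosphatase/protease inhibitors, protein by BCA. 40 µg lysate on 10% SDS-PAGE, PVDF transfer, 5% BSA/TBS-Tween block; primary antibodies (p-Nrf2 Ser40, total Nrf2, actin) overnight at 4 °C, HRP secondary 1 h room temperature; imaged by chemiluminescence imager.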

The subject of assay [5] is NPC-TW01. Put plainly: Effect on Nrf2 protein expression in human NPC-TW01 cells expressing pGL4-9ARE incubated for 6 and 12 hrs by Western blot method. The assay is classed as functional, cell-based. The method, boiled down: as §2
Assay [6] concerns the target T1, Nuclear factor erythroid 2-related factor 2 (Homo sapiens). As to the kind of experiment: Activation of Nrf2 in human NPC-TW01 or HONE1 cells expressing ARE-luciferase at 20 uM incubated for 16 hrs in presence of PKC signaling inhibitor staurosporine by luciferase reporter gene assay relative to untreated control. The assay is classed as cell-based.

The source made the active and inactive calls. No cut-off for these calls is given here. A value given as a limit tells only on which side of the number the result lay.

For the molecule `O/N=C(\COc1cccc2ccccc12)c1ccc(Br)cc1`, the IC50 (with Jurkat; in the assay on NCI-H226; in assay [2]) was over 50 µM in each case. In addition, the fold change (FC) in assay [1] stood at 1.03.

For the molecule `O/N=C(\COc1cccc2ccccc12)c1ccc(C(F)(F)F)cc1`, the IC50 in the assay on Jurkat was over 50 µM; in the assay on NCI-H226, over 50 µM; in assay [2] it was 46.4 µM. Moreover, in assay [1], the fold change (FC) was 1.01.

For `C/C(COc1ccc2ccccc2c1)=N\O`, the inhibition result in the assay on NPC-TW01 [3] was “Active”. Further, the result in assay [4] was Active. Besides, the outcome (in the assay on NPC-TW01 [5]; in assay [6]) was inactive. Besides, the IC50 (in the assay with Jurkat; with NCI-H226; in assay [2]) was over 50 µM each time. Further, the fold change (FC) in assay [1] came out at 2.04.

As to `O/N=C(\COc1ccc2ccccc2c1)c1ccc(-c2ccccc2)cc1`, the IC50 (with Jurkat; in the assay on NCI-H226; in assay [2]) was over 50 µM in each case. The fold change (FC) in assay [1] was determined as 1.18.

Turning to `O/N=C(\COc1ccc2ccccc2c1)c1ccc(Cl)cc1`, the IC50 in the assay with Jurkat is 37.3 µM; in the assay on NCI-H226, 34.9 µM; in assay [2] it was 26 µM. The fold change (FC) in assay [1] was found to be 1.07.

`O/N=C(\COc1ccc2ccccc2c1)c1ccc(F)c(F)c1`: the IC50 in the assay with Jurkat came to 44.6 µM; in the assay with NCI-H226, 42.8 µM; in assay [2], 36.1 µM. Further, the fold change (FC) in assay [1] worked out at 1.42.

Turning to `O/N=C(\COc1cccc2ccccc12)c1ccc(F)cc1`, the 50% inhibitory concentration (IC50) (with Jurkat; in the assay on NCI-H226; in assay [2]) was over 50 µM throughout. For the same molecule, the fold change (FC) in assay [1] was determined as 1.09.

In the case of `O/N=C(\COc1cccc2ccccc12)c1ccc(-c2ccccc2)cc1`, the IC50 (with Jurkat; with NCI-H226; in assay [2]) was over 50 µM each time. Besides, in assay [1], the fold change (FC) was determined as 1.19.

For `O/N=C(\COc1cccc2ccccc12)c1ccc(Cl)cc1`, the IC50 (in the assay on Jurkat; in the assay on NCI-H226; in assay [2]) was over 50 µM in each case. The fold change (FC) in assay [1] was 1.

Consider `O/N=C(\COc1ccc2ccccc2c1)c1ccc2ccccc2c1`, for which the figures for the IC50 (in the assay on Jurkat; in the assay with NCI-H226; in assay [2]) were 24.3 µM, 37.1 µM and over 50 µM, respectively. Moreover, the fold change (FC) in assay [1] was found to be 1.36.

Take `O/N=C(\COc1ccc2ccccc2c1)c1ccc(Br)cc1`: the IC50 in the assay with Jurkat is 47.2 µM; in the assay on NCI-H226, 39.1 µM; in assay [2] it was 27.9 µM. Besides, the fold change (FC) in assay [1] turned out to be 0.95.

On to `O/N=C(\COc1cccc2ccccc12)c1ccccc1`, for which the IC50 in the assay on Jurkat was over 50 µM; in the assay with NCI-H226 it was 47.1 µM; in assay [2], over 50 µM. The fold change (FC) in assay [1] was 1.14.

On to `CC(C)(C)c1cc(O)ccc1O`, for which the fold change (FC) in assay [1] worked out at 1.77.

Turning to `COc1ccc(OC)c(/C(COc2ccc3ccccc3c2)=N/O)c1`, the IC50 in the assay with Jurkat is 10.1 µM; in the assay on NCI-H226, 8.6 µM; in assay [2] it was 16.7 µM. Besides, in assay [1], the fold change (FC) turned out to be 0.65.

As for `O/N=C(\COc1cccc2ccccc12)c1ccc2ccccc2c1`, the IC50 with Jurkat is over 50 µM; with NCI-H226 it was 38.9 µM; in assay [2], 36.1 µM. Besides, the fold change (FC) in assay [1] came to 1.25.

As to `C/C(COc1cccc2ccccc12)=N\O`, the IC50 (in the assay on Jurkat; in the assay with NCI-H226; in assay [2]) was over 50 µM in each case. In addition, in assay [1], the fold change (FC) is 1.17.

In the case of `COc1ccc(/C(COc2ccc3ccccc3c2)=N/O)cc1`, the inhibition result with NPC-TW01 [3] is “Active”. Also, the result in assay [4] was Active. In addition, the result (in the assay on NPC-TW01 [5]; in assay [6]) was inactive. Further, the IC50 in the assay with Jurkat is 35.8 µM; in the assay with NCI-H226, over 50 µM; in assay [2] it was over 50 µM. Also, the fold change (FC) in assay [1] amounted to 1.65.

In the case of `COc1ccc(/C(COc2cccc3ccccc23)=N/O)cc1`, the figures for the IC50 (in the assay with Jurkat; with NCI-H226; in assay [2]) were 31.8 µM, 36.7 µM and 32.3 µM, respectively. For the same molecule, the fold change (FC) in assay [1] came to 1.1.

`O/N=C(\COc1ccc2ccccc2c1)c1ccccc1`: in the assay with NPC-TW01 [3], the inhibition entry is “Active”. In addition, the outcome in assay [4] was Active. Also, the result (in the assay with NPC-TW01 [5]; in assay [6]) was inactive. In addition, the IC50 (with Jurkat; with NCI-H226; in assay [2]) was over 50 µM each time. Further, in assay [1], the fold change (FC) turned out to be 3.49.

On to `COc1ccc(OC)c(/C(COc2cccc3ccccc23)=N/O)c1`, for which the IC50 is over 50 µM in the assay on Jurkat, 41.5 µM in the assay on NCI-H226 and 32.3 µM in assay [2]. Besides, in assay [1], the fold change (FC) turned out to be 0.93.

On to `O/N=C(\COc1cccc2ccccc12)c1ccc(F)c(F)c1`, for which the results for the IC50 (with Jurkat; in the assay on NCI-H226; in assay [2]) were 42.6 µM, over 50 µM and 36.8 µM, respectively. In assay [1], the fold change (FC) was 0.86.

As for `O/N=C(\COc1ccc2ccccc2c1)c1ccc(C(F)(F)F)cc1`, the IC50 is 36.2 µM in the assay with Jurkat, 34.1 µM in the assay with NCI-H226 and 30.7 µM in assay [2]. The fold change (FC) in assay [1] was 1.05.

For `O/N=C(\COc1ccc2ccccc2c1)c1ccc(F)cc1`, the inhibition entry in the assay with NPC-TW01 [3] was “Active”. In addition, the result in assay [4] was Active. Also, the result (in the assay on NPC-TW01 [5]; in assay [6]) was inactive. Further, the IC50 (in the assay with Jurkat; in the assay with NCI-H226; in assay [2]) was over 50 µM each time. In assay [1], the fold change (FC) was 2.61.

Source of the values: ChEMBL document CHEMBL3585270, “Discovery of oxime-bearing naphthalene derivatives as a novel structural type of Nrf2 activators” (Bioorg Med Chem, 2015).
